One experiment has as its target T1, Ornithine decarboxylase (Rattus norvegicus, UniProt P09057).
T1 sequence (P09057 whole entry): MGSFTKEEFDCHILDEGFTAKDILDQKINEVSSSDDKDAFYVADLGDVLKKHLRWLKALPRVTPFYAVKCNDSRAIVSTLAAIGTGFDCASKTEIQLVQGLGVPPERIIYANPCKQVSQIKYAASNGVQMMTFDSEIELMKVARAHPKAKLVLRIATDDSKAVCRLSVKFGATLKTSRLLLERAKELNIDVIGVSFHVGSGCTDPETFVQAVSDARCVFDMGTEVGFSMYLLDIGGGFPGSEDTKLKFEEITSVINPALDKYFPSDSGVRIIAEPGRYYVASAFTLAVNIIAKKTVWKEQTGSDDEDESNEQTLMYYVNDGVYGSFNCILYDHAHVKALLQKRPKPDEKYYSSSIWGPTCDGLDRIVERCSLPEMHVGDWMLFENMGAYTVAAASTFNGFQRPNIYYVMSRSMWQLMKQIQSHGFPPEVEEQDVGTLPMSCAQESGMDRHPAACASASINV
In words: Inhibitory activity against Rat liver ornithine decarboxylase (ODC). The gist of the method: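 Partially purified rat liver ODC. Reaction at 37 °C for up to 1 h in 100 mM Tris-HCl pH 7 with 4 mM EDTA, 4 mM DTT, 0.4 mM pyridoxal phosphate and 0.21 mM L-ornithine spiked with L-[1-¹⁴C]ornithine. Inhibitor, in 10 mM Tris pH 7, added with substrate. Released ¹⁴CO₂ trapped on alkali filter; acid stop; scintillation counting. IC50 by linear regression of log concentration versus % activity (95–5% range).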

Experiment [1] relates to T-24. In words: Inhibitory activity against Human T24 bladder carcinoma cells. Type of experiment: functional, cell-based.
Experiment [2] relates to T-24. Put plainly: The compound was tested for anti proliferative activity against Human T24 bladder carcinoma cells. The experiment is classed as functional, cell-based.

For `NCCCON`, the IC50 (in general, the concentration needed to halve the response being measured) against Ornithine decarboxylase was 0.035 µM; with T-24 [1] it was 8.34 µM.
The like results for `CN(C)CC(O)CON` (configuration not stated) were, in that order, above 50 µM and above 36.6 µM.
As for `Cc1ncc(COP(=O)(O)O)c(/C=N/OCC(O)CN)c1O` (configuration not stated), the figures for the 50% inhibitory concentration (IC50) on Ornithine decarboxylase and in the experiment with T-24 [2] were 24 µM and above 112 µM, respectively.
For the compound `NC[C@@H](O)CON`, the IC50 was 0.049 µM at Ornithine decarboxylase and 20.5 µM in the experiment on T-24 [1].
In the same order, the values of `NC[C@H](O)CON` are 0.033 µM and 16.3 µM.
As for `CC(C)NCC(O)CON` (configuration not stated), the IC50 is 66 µM on Ornithine decarboxylase and above 45.2 µM with T-24 [2].
On to `NCC(F)CON` (configuration not stated), for which the values for the IC50 against Ornithine decarboxylase and in the experiment with T-24 [1] were 0.014 µM and 2.38 µM, respectively.
With `NCC(O)CON` (configuration not stated), the IC50 on Ornithine decarboxylase came out at 0.039 µM; in the experiment on T-24 [1] it was 24.4 µM.
In the same order, the values of `NCC(Cl)CON` (configuration not stated) are 0.093 µM and 6.3 µM.
In the same order, the values of `NOCC(O)CON` are 670 µM and 181 µM.
The like results for `NCC(F)CNN` (configuration not stated) were, in that order, 3.3 µM and 163 µM.
For `C=CCNCC(O)CON` (configuration not stated), the half-maximal inhibitory concentration (IC50) was 21 µM against Ornithine decarboxylase and above 230 µM in the experiment with T-24 [2].
For the compound `CS(=O)(=O)OC(CN)CON` (configuration not stated), the IC50 against Ornithine decarboxylase is 1.1 µM; with T-24 [1], 111 µM.
For `Cc1ncc(COP(=O)(O)O)c(/C=N/OCC(F)CN)c1O` (configuration not stated), the concentration for half-maximal inhibition (IC50) against Ornithine decarboxylase stood at 5.2 µM; in the experiment on T-24 [2], 0.6 µM.
On to `CNCC(O)CON` (configuration not stated), for which the IC50 at Ornithine decarboxylase was 1.9 µM; in the experiment with T-24 [1] it was above 33.3 µM.
For `C#CCNCC(O)CON` (configuration not stated), the IC50 was 8.4 µM against Ornithine decarboxylase and above 230 µM in the experiment with T-24 [1].

For the origin of these results see ChEMBL document CHEMBL1125431, “2-substituted 3-(aminooxy)propanamines as inhibitors of ornithine decarboxylase: synthesis and biological activity” (J Med Chem, 1992).
